One series concerns IGROV-1. Briefly: Inhibition of ovarian cancer IGROVI cell proliferation. It is filed as functional. Conditions: Homo sapiens; call rule not given here. The method in brief:
(§1)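 NCI in vitro antitumour screen across 60 human tumour cell lines, run as a sulforhodamine B protein cytotoxicity assay. Values are log GI50, mean of two determinations. The panel mean-graph midpoint (MG_MID) summarises all 60 lines, and the ovarian IGROV1 line is reported individually.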

The subject of a further series is Tumor Cell line. Nature of the series: Cytostatic activity in performed screen of NCI 60 cell lines, mean graph midpoint. It is filed as functional. As to conditions: Homo sapiens. The method in brief:
as §1

Series [1] has as its target Cyclin-dependent kinase 5/CDK5 activator 1 (Homo sapiens) (UniProt Q00535+Q15078). Briefly: Inhibition of Cyclin-dependent kinase 5 (CDK5) at 10 uM. It is filed as protein-complex assay. The method in brief: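 Recombinant GST-tagged mammalian CDK5 and p25 mixed in equal amounts and purified. Assayed in the same homogenization buffer as CDK1/cyclin B (Mops pH 7.2, Mg2+, EGTA, DTT, phosphatase inhibitors) at 30 °C with 15 μM final ATP for 10 min. Phosphate incorporation measured with blanks subtracted. Percent inhibition at 10 μM test concentration, mean of two determinations.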

In series [2] the target is Cyclin-dependent kinase 1/cyclin B (Homo sapiens, UniProt P06493+P14635+Q8WWL7+O95067). Nature of the series: Inhibition of Cyclin-dependent kinase 1-cyclin B from M phase starfish (Marthasterias glacialis) oocytes (inactive). It is filed as cell-based, Asteroidea. Conditions: oocyte.
Chain of Cyclin-dependent kinase 1/cyclin B (Homo sapiens, UniProt P06493+P14635+Q8WWL7+O95067) (P06493 whole entry): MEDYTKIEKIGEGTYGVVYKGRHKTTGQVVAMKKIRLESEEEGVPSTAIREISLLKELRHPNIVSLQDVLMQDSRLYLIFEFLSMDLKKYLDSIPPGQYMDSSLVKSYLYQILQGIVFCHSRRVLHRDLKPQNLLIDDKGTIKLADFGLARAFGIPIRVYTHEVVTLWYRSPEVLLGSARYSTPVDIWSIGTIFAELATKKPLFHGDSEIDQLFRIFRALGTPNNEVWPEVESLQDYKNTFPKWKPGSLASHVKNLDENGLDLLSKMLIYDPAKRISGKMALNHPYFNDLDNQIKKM
Chain of Cyclin-dependent kinase 1/cyclin B (Homo sapiens, UniProt P06493+P14635+Q8WWL7+O95067) (P14635 whole entry): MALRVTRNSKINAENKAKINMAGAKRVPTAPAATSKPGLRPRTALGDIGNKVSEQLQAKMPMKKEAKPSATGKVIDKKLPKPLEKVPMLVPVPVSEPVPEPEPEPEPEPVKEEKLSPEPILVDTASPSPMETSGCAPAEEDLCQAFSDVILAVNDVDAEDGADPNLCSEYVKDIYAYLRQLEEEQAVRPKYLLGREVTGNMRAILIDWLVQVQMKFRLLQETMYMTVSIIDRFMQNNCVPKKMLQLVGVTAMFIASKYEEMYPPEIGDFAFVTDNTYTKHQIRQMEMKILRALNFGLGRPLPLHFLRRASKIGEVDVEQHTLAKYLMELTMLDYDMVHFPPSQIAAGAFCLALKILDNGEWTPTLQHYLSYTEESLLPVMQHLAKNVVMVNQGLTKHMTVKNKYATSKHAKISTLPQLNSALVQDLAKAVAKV
Chain of Cyclin-dependent kinase 1/cyclin B (Homo sapiens, UniProt P06493+P14635+Q8WWL7+O95067) (Q8WWL7 whole entry): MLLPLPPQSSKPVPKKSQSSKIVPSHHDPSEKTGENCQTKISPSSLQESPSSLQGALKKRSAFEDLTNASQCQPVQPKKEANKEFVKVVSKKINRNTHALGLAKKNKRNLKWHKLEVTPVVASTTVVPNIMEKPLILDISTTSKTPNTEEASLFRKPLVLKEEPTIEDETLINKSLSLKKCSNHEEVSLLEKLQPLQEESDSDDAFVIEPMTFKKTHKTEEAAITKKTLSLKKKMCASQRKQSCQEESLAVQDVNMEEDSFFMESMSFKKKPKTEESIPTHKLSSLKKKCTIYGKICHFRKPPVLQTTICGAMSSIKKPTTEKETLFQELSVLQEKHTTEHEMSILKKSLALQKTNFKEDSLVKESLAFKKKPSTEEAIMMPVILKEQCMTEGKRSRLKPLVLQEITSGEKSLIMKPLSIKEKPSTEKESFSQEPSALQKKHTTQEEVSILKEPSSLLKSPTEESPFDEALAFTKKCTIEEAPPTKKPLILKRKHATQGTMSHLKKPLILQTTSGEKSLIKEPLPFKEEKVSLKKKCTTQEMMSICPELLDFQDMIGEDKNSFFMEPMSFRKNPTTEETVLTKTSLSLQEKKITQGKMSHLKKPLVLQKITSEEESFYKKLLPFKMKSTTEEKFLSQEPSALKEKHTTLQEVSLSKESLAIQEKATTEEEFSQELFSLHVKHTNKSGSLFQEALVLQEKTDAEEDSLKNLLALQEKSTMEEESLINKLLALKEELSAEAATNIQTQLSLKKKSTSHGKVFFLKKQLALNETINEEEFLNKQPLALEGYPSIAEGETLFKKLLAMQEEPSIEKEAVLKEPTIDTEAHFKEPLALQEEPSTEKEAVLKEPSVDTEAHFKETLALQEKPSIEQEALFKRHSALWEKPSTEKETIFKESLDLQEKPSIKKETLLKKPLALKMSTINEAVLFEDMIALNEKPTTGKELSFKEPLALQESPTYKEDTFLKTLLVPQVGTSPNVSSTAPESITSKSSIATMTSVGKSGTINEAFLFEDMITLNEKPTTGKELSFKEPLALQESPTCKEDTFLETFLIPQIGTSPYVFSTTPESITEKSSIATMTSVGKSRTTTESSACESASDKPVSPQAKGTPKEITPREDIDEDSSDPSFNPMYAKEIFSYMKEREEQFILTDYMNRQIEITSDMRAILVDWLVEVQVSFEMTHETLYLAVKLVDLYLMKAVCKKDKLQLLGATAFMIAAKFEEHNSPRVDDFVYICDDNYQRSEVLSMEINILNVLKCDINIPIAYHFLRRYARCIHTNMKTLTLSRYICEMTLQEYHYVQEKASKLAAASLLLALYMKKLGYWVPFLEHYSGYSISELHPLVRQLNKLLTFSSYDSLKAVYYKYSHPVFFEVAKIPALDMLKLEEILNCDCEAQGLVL
Chain of Cyclin-dependent kinase 1/cyclin B (Homo sapiens, UniProt P06493+P14635+Q8WWL7+O95067) (O95067 whole entry): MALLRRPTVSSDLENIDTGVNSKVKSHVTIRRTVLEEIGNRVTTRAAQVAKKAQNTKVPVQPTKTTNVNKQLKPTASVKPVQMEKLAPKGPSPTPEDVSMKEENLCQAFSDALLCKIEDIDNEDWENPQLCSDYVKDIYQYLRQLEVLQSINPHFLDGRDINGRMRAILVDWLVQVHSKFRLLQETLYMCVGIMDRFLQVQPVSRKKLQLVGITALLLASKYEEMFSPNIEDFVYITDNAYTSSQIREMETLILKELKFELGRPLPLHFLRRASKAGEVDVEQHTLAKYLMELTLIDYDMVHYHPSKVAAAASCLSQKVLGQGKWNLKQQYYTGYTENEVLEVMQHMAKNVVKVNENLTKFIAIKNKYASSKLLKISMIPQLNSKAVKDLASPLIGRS
Series [3] deals with T1, ATP-dependent translocase ABCB1 (Homo sapiens, UniProt P08183). Nature of the series: Inhibition of membrane efflux pump P-glycoprotein at 7 uM. It is filed as functional. The method in brief:
(§2)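 Rhodamine 123 uptake in L5178Y mouse T-cell lymphoma parental cells and the L5178YvMDR subline transfected with human MDR-1, at 2 × 10⁶ cells/mL in serum-free McCoy's 5A. Cells were preincubated with compound at room temperature, then given 5.2 μM rhodamine 123 (final) for 20 min at 37 °C and washed twice in PBS. Fluorescence of 1 × 10⁴ cells was read by flow cytometry. R = (MDR treated/untreated)/(parental treated/untreated), mean of two determinations.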

The target of series [4] is T1, ATP-dependent translocase ABCB1. Briefly: Inhibition of P-glycoprotein, MDR-1, expressed in mouse T-cell lymphoma cell line at 70 uM. It is filed as functional, cell-based. The method in brief:
as §2

The target of series [5] is Cyclin-dependent kinase 1/cyclin B (Homo sapiens, UniProt O95067+P06493+P14635+Q8WWL7). Nature of the series: Inhibition of Cyclin-dependent kinase 1-cyclin B from M phase starfish (Marthasterias glacialis) oocytes. It is filed as cell-based, Asteroidea, Oocyte.
Chain of Cyclin-dependent kinase 1/cyclin B (Homo sapiens, UniProt O95067+P06493+P14635+Q8WWL7) (P06493 whole entry): as the sequence (P06493 whole entry) above
Chain of Cyclin-dependent kinase 1/cyclin B (Homo sapiens, UniProt O95067+P06493+P14635+Q8WWL7) (P14635 whole entry): as the sequence (P14635 whole entry) above
Chain of Cyclin-dependent kinase 1/cyclin B (Homo sapiens, UniProt O95067+P06493+P14635+Q8WWL7) (Q8WWL7 whole entry): as the sequence (Q8WWL7 whole entry) above
Chain of Cyclin-dependent kinase 1/cyclin B (Homo sapiens, UniProt O95067+P06493+P14635+Q8WWL7) (O95067 whole entry): as the sequence (O95067 whole entry) above

Bounds are passed on as bounds.

The results in this text go back to ChEMBL document CHEMBL1145780, “Evaluation of the first cytostatically active 1-aza-9-oxafluorenes as novel selective CDK1 inhibitors with P-glycoprotein modulating properties” (J Med Chem, 2003).

Chain of Cyclin-dependent kinase 5/CDK5 activator 1 (Homo sapiens) (Q00535 whole entry): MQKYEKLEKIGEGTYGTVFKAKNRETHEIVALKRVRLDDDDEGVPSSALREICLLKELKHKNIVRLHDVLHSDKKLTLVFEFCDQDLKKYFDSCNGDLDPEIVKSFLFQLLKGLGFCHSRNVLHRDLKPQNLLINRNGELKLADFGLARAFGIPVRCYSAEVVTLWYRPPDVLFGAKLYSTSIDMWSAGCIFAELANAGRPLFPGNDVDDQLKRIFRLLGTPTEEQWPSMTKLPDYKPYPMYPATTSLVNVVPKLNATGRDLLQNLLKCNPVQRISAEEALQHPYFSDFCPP
Chain of Cyclin-dependent kinase 5/CDK5 activator 1 (Homo sapiens) (Q15078 99-307 partner limits assumed): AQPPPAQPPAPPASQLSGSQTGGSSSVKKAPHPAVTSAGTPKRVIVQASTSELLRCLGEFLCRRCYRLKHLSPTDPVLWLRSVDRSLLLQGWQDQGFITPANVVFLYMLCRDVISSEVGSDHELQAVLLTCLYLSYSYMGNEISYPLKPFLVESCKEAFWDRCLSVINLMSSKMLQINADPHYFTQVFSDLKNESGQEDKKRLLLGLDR
T1 sequence (P08183 whole entry): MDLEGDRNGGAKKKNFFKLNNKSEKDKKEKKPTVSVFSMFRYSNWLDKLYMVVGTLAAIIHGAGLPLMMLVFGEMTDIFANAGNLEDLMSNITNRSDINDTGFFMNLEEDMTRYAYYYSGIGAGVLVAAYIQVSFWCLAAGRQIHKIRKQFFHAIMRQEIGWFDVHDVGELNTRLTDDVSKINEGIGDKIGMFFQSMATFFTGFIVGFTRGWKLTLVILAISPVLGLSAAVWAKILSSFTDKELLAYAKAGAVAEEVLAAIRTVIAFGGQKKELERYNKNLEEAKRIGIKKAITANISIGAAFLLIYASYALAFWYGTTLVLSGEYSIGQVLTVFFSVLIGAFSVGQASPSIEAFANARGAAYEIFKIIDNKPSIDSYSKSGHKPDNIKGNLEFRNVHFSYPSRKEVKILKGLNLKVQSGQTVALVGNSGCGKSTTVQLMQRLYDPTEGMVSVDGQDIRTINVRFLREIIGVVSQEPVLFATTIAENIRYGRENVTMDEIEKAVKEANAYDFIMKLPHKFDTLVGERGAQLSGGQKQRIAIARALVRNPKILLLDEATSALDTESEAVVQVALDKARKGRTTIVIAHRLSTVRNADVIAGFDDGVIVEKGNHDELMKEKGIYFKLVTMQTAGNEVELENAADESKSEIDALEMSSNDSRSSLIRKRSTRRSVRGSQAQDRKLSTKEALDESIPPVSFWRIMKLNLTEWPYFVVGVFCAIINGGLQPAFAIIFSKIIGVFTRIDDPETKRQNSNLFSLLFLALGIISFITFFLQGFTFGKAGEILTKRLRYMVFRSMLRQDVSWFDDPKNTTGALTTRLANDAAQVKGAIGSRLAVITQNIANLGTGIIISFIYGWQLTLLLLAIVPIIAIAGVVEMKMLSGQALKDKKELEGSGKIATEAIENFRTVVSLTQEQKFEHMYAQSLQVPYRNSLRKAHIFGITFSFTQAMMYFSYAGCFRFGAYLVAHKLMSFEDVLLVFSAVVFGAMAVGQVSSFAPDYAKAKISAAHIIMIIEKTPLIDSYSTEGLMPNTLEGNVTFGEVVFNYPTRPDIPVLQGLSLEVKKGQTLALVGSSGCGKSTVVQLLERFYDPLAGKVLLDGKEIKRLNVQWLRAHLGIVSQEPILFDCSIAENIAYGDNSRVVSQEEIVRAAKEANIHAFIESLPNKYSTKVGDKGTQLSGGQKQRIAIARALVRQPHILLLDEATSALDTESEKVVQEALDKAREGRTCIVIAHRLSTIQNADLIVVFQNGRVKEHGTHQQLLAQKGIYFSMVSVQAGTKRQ

For the compound `CC(=O)c1cnc2oc3ccc(O)cc3c2c1C`, the GI50 in the series on IGROV-1 and in the series on Tumor Cell line was > 100 µM each time. The compound also yielded an inhibition in series [1] of 10%. For the same compound, in series [2], the IC50 entry is recorded as “Not Active”.
For the compound `CCOC(=O)c1cnc2oc3ccc(O)cc3c2c1-c1ccccc1`, the figures for the Inhibitory activity ratio in series [3] and in series [4] were 9.5 and 9.14, respectively. Moreover, the GI50 with IGROV-1 was 2.51 µM; with Tumor Cell line, 31.6 µM. The compound also displayed an IC50 in series [5] of 28.8 µM. The compound further returned an inhibition in series [1] of 6%.
Regarding `CCOC(=O)c1cnc2oc3ccc(O)cc3c2c1C`, the Inhibitory activity ratio in series [3] stood at 1.18; in series [4], 4.77. Besides, the GI50 with IGROV-1 and with Tumor Cell line was 79.4 µM in each case. The compound also had an inhibition in series [1] of 3%. In series [2], the IC50 entry was “Not Active”.
`CC(=O)c1cnc2oc3ccc(O)cc3c2c1-c1ccccc1`: the Inhibitory activity ratio in series [3] came to 1.26; in series [4] it was 6.74. For the same compound, the GI50 was 5.01 µM in the series on IGROV-1 and 31.6 µM with Tumor Cell line. Further, the half-maximal inhibitory concentration (IC50) in series [5] is 4.2 µM. Also, in series [1], the inhibition was 15%.
On to `CCOC(=O)c1cnc2oc3ccc(OC(C)=O)cc3c2c1-c1ccccc1`, for which the GI50 in the series on IGROV-1 was > 100 µM.
